Measurements published in ChEMBL document CHEMBL1136094, “Novel, potent and selective cyclin D1/CDK4 inhibitors: indolo[6,7-a]pyrrolo[3,4-c]carbazoles” (Bioorg Med Chem Lett, 2003).
pIC50: −log10 of the molar value. Values after ≈ are worked out from the molar mass of the structure shown.

Key:
[1] = biological target: Glycogen synthase kinase-3 beta (Homo sapiens, UniProt P49841); test: Inhibition of Glycogen synthase kinase-3 beta
[2] = biological target: Cyclin-dependent kinase 2/cyclin E (Homo sapiens, UniProt P24941); test: Inhibitory activity against Cyclin E-cyclin-dependent kinase 2 in enzymatic assay by measuring phosphorylation of RbING; type: protein-complex assay
[3] = biological target: T1, Casein kinase II (Homo sapiens) (UniProt P67870+P68400+P19784); test: Inhibition of CK2 kinase at 500 nM; type: protein-complex assay; design: scale not given: the % may be the effect or the level left
Outline: (§1)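 Panel profiling of isolated kinases with inhibitor at 100 nM and 500 nM. […] Remaining kinase activity is expressed as % of control and is the mean of duplicate assays.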

[4] = biological target: Tyrosine-protein kinase ZAP-70 (Homo sapiens) (UniProt P43403); test: Inhibition of Zeta-chain (TCR) associated protein kinase 70 kDa (ZAP70) at 500 nM; design: scale not given: the % may be the effect or the level left
Outline: (§2)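 Panel of 39 kinases, each tested at 100 and 500 nM inhibitor. […] Activity is expressed as % of control and is the mean of duplicate assays.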

[5] = biological target: Serine/threonine-protein kinase Chk2 (Homo sapiens) (UniProt O96017); test: Inhibition of Serine/threonine-protein kinase Chk2 at 500 nM; design: scale not given: the % may be the effect or the level left; outline: as §2
[6] = biological target: Tyrosine-protein kinase CSK (Homo sapiens) (UniProt P41240); test: Inhibition of Tyrosine-protein kinase CSK at 500 nM; design: scale not given: the % may be the effect or the level left; outline: as §2
[7] = biological target: Tyrosine-protein kinase Lck (Homo sapiens) (UniProt P06239); test: Inhibition of p56 Lck tyrosine kinase at 100 nM; design: scale not given: the % may be the effect or the level left; outline: as §2
[8] = biological target: T2, Cyclin-dependent kinase 4/cyclin D1 (Homo sapiens, UniProt P11802); test: Inhibitory activity against Cyclin D1-cyclin-dependent kinase 4 in enzymatic assay by measuring phosphorylation of RbING; type: protein-complex assay
[9] = biological target: 3-phosphoinositide-dependent protein kinase 1 (Homo sapiens) (UniProt O15530); test: Inhibition of PDK1 kinase at 500 nM; design: scale not given: the % may be the effect or the level left; outline: as §1
[10] = biological target: T1, Casein kinase II (Homo sapiens); test: Inhibition of CK2 kinase at 100 nM; type: protein-complex assay; design: scale not given: the % may be the effect or the level left; outline: as §1
[11] = biological target: MAP kinase-activated protein kinase 2 (Homo sapiens) (UniProt P49137); test: Inhibition of mitogen-activated protein kinase-activated protein kinase 2 at 500 nM; design: scale not given: the % may be the effect or the level left; outline: as §2
[12] = biological target: Tyrosine-protein kinase Fyn (Homo sapiens) (UniProt P06241); test: Inhibition of Fyn protein kinase at 500 nM; design: scale not given: the % may be the effect or the level left; outline: as §1
[13] = biological target: Dual specificity mitogen-activated protein kinase kinase 7 (Homo sapiens) (UniProt O14733); test: Inhibition of MKK7-beta kinase at 500 nM; design: scale not given: the % may be the effect or the level left; outline: as §1
[14] = biological target: Inhibitor of nuclear factor kappa-B kinase subunit beta (Homo sapiens) (UniProt O14920); test: Inhibition of I-kappa-B-kinase beta at 100 nM; design: scale not given: the % may be the effect or the level left; outline: as §1
[15] = biological target: Inhibitor of nuclear factor kappa-B kinase subunit beta (Homo sapiens) (UniProt O14920); test: Inhibition of I-kappa-B-kinase beta at 500 nM; design: scale not given: the % may be the effect or the level left; outline: as §1
[16] = biological target: Protein kinase C alpha type (Homo sapiens) (UniProt P17252); test: Inhibition of Protein kinase C alpha at 100 nM; design: scale not given: the % may be the effect or the level left; outline: as §1
[17] = biological target: Ribosomal protein S6 kinase (P70S6K) (Homo sapiens) (UniProt Q9UBS0+P23443); test: Inhibition of Ribosomal protein S6 kinase (p70S6K) at 500 nM; type: protein-complex assay; design: scale not given: the % may be the effect or the level left; outline: as §2
[18] = biological target: T2, Cyclin-dependent kinase 4/cyclin D1; test: Inhibitory activity against Cyclin D1-cyclin-dependent kinase 4 in enzymatic assay by measuring phosphorylation of Rb21; type: protein-complex assay
[19] = biological target: Serine/threonine-protein kinase N2 (Homo sapiens) (UniProt Q16513); test: Inhibition of PRK2 at 500 nM; design: scale not given: the % may be the effect or the level left; outline: as §1
[20] = biological target: Dual specificity mitogen-activated protein kinase kinase 6 (Homo sapiens) (UniProt P52564); test: Inhibition of mitogen-activated protein kinase kinase 6 at 100 nM; design: scale not given: the % may be the effect or the level left; outline: as §2
[21] = biological target: Dual specificity mitogen-activated protein kinase kinase 6 (Homo sapiens) (UniProt P52564); test: Inhibition of mitogen-activated protein kinase kinase 6 at 500 nM; design: scale not given: the % may be the effect or the level left; outline: as §2
[22] = biological target: T3, Cyclin-dependent kinase 5/CDK5 activator 1 (Homo sapiens) (UniProt Q00535+Q15078); test: Inhibition of Cyclin-dependent kinase 5-p35nck5a at 500 nM; type: protein-complex assay; design: scale not given: the % may be the effect or the level left; outline: as §1
[23] = biological target: Protein kinase C theta type (Homo sapiens) (UniProt Q04759); test: Inhibition of Protein kinase C theta at 100 nM; design: scale not given: the % may be the effect or the level left; outline: as §2
[24] = biological target: Protein kinase C gamma type (Homo sapiens) (UniProt P05129); test: Inhibition of Protein kinase C gamma at 500 nM; design: scale not given: the % may be the effect or the level left; outline: as §2
[25] = Inhibition of AMP-activated Protein Kinase at 100 nM; design: scale not given: the % may be the effect or the level left; outline: as §1
[26] = biological target: Tyrosine-protein kinase Blk (Homo sapiens) (UniProt P51451); test: Inhibition of B lymphoid tyrosine kinase at 100 nM; design: scale not given: the % may be the effect or the level left; outline: as §1
[27] = biological target: Ribosomal protein S6 kinase alpha-5 (Homo sapiens) (UniProt O75582); test: Inhibition of MSK-1 kinase at 100 nM; design: scale not given: the % may be the effect or the level left; outline: as §1
[28] = Aqueous solubility (in situ) in D5W after 1 week was determined; type: physicochemical; conditions: D5W
[29] = biological target: Protein kinase C theta type (Homo sapiens) (UniProt Q04759); test: Inhibition of Protein kinase C theta at 500 nM; design: scale not given: the % may be the effect or the level left; outline: as §2
[30] = biological target: Dual specificity mitogen-activated protein kinase kinase 4 (Homo sapiens) (UniProt P45985); test: Inhibition of mitogen-activated protein kinase kinase 4 at 100 nM; design: scale not given: the % may be the effect or the level left; outline: as §2
[31] = biological target: Protein kinase C gamma type (Homo sapiens) (UniProt P05129); test: Inhibition of Protein kinase C gamma at 100 nM; design: scale not given: the % may be the effect or the level left; outline: as §1
[32] = biological target: Serine/threonine-protein kinase Sgk1 (Homo sapiens) (UniProt O00141); test: Inhibition of Serum/glucocorticoid regulated kinase at 500 nM; design: scale not given: the % may be the effect or the level left; outline: as §2
[33] = biological target: 3-phosphoinositide-dependent protein kinase 1 (Homo sapiens) (UniProt O15530); test: Inhibition of PDK1 kinase at 100 nM; design: scale not given: the % may be the effect or the level left; outline: as §1
[34] = biological target: Protein kinase C beta type (Homo sapiens) (UniProt P05771); test: Inhibition of Protein kinase C beta 2 at 500 nM; design: scale not given: the % may be the effect or the level left; outline: as §1
[35] = biological target: Mitogen-activated protein kinase 1 (Homo sapiens) (UniProt P28482); test: Inhibition of Mitogen-activated protein kinase 2 at 500 nM; design: scale not given: the % may be the effect or the level left; outline: as §1
[36] = Percent control against SKG at compound concentration of 500 nM; outline: as §2
[37] = biological target: Calcium/calmodulin-dependent protein kinase type IV (Homo sapiens) (UniProt Q16566); test: Inhibition of Calcium/calmodulin-dependent protein kinase type IV at 500 nM; design: scale not given: the % may be the effect or the level left; outline: as §1
[38] = biological target: RAF proto-oncogene serine/threonine-protein kinase (Homo sapiens) (UniProt P04049); test: Inhibition of RAF proto-oncogene serine/threonine-protein kinase at 100 nM; design: scale not given: the % may be the effect or the level left; outline: as §2
[39] = biological target: Ribosomal protein S6 kinase alpha-5 (Homo sapiens) (UniProt O75582); test: Inhibition of MSK-1 kinase at 500 nM; design: scale not given: the % may be the effect or the level left; outline: as §1
[40] = biological target: Tyrosine-protein kinase Lyn (Homo sapiens) (UniProt P07948); test: Inhibition of Protein tyrosine kinase Lyn at 500 nM; design: scale not given: the % may be the effect or the level left; outline: as §2
[41] = biological target: RAC-alpha serine/threonine-protein kinase (Homo sapiens, UniProt P31749); test: Inhibition of Protein kinase B, Akt-1
[42] = biological target: T3, Cyclin-dependent kinase 5/CDK5 activator 1 (Homo sapiens); test: Inhibition of Cyclin-dependent kinase 5-p35nck5a at 100 nM; type: protein-complex assay; design: scale not given: the % may be the effect or the level left; outline: as §1
[43] = biological target: Mitogen-activated protein kinase 12 (Homo sapiens) (UniProt P53778); test: Inhibition of Stress activated protein kinase 3 at 100 nM; design: scale not given: the % may be the effect or the level left; outline: as §2
[44] = biological target: MAP kinase-activated protein kinase 2 (Homo sapiens) (UniProt P49137); test: Inhibition of mitogen-activated protein kinase-activated protein kinase 2 at 100 nM; design: scale not given: the % may be the effect or the level left; outline: as §2
[45] = biological target: Serine/threonine-protein kinase N2 (Homo sapiens) (UniProt Q16513); test: Inhibition of PRK2 at 100 nM; design: scale not given: the % may be the effect or the level left; outline: as §1
[46] = tested on: HCT-116; test: In vitro antiproliferative activity against human carcinoma cell line HCT116 (colon); type: functional, cell-based

Chain of Ribosomal protein S6 kinase alpha-5 (Homo sapiens) (O75582 whole entry, looked up): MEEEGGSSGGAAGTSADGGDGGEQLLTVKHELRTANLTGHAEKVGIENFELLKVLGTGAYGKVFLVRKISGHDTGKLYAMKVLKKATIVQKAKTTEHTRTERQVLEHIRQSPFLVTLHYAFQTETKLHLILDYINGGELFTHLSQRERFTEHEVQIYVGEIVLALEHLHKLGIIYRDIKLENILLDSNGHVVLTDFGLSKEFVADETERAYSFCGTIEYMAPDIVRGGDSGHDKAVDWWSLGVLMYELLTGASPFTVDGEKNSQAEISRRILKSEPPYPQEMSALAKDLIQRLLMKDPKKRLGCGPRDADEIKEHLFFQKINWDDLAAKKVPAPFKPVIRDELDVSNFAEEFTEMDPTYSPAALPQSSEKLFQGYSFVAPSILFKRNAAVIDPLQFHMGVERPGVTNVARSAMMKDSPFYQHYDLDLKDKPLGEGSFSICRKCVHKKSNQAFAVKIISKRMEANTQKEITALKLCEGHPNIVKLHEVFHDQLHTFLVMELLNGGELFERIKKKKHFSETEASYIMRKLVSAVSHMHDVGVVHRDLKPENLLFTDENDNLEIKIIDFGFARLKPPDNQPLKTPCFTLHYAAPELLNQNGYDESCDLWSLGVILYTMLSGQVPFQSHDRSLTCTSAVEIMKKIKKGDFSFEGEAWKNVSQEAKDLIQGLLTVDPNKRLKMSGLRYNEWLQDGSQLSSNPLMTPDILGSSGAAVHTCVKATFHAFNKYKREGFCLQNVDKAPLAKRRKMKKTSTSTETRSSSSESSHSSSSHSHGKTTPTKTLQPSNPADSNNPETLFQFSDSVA
Chain of MAP kinase-activated protein kinase 2 (Homo sapiens) (P49137 whole entry, looked up): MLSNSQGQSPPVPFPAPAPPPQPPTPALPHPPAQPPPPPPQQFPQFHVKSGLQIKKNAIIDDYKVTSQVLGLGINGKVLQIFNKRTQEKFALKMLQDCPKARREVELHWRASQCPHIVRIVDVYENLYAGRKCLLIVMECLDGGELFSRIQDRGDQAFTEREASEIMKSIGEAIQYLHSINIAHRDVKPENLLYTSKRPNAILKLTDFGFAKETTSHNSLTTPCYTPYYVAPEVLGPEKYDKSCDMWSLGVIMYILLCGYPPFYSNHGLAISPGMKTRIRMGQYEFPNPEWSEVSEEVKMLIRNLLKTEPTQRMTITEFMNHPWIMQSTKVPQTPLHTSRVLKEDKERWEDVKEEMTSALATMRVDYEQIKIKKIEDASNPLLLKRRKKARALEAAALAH
T2 sequence (P11802 whole entry): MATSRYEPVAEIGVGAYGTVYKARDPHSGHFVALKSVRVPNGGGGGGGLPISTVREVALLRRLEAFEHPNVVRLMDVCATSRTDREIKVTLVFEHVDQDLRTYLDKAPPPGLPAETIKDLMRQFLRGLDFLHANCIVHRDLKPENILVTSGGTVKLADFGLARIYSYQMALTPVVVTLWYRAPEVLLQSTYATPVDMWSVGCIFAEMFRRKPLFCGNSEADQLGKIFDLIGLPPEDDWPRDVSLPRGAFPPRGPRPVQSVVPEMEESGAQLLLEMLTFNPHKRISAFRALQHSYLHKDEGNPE
T2 sequence (P24385 whole entry, further chain): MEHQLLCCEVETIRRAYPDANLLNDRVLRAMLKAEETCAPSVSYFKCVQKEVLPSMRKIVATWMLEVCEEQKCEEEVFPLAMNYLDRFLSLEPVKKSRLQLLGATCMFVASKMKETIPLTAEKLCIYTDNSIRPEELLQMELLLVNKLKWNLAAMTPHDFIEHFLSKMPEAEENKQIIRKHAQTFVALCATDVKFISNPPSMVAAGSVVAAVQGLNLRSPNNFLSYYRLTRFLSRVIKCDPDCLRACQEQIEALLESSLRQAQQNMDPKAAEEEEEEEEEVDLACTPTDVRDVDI
Chain of Serine/threonine-protein kinase N2 (Homo sapiens) (Q16513 whole entry, looked up): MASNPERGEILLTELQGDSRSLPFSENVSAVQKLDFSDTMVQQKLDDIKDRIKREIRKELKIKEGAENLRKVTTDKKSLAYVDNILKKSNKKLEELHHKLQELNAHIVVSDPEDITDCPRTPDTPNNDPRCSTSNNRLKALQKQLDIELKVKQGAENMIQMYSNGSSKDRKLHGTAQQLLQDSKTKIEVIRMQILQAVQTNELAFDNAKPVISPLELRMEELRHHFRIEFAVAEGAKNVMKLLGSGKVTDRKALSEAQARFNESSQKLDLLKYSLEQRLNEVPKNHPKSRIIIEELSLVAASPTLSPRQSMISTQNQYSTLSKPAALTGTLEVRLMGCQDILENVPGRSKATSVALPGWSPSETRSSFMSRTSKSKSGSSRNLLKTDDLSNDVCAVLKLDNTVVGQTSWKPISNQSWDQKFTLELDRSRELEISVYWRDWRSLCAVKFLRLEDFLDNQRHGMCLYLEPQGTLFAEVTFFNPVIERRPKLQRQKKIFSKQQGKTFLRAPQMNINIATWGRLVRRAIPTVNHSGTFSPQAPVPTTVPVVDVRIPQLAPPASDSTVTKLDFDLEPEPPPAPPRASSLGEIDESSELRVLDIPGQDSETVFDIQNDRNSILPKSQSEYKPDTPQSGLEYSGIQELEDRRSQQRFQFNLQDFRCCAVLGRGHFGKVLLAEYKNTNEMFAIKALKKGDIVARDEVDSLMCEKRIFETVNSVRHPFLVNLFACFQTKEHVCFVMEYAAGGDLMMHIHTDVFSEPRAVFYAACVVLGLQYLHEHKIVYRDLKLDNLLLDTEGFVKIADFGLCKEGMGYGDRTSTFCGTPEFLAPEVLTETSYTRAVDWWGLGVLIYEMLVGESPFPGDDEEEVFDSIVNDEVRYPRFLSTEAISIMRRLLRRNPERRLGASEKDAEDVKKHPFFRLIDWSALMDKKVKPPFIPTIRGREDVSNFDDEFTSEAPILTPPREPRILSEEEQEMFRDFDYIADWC
Chain of Inhibitor of nuclear factor kappa-B kinase subunit beta (Homo sapiens) (O14920 whole entry): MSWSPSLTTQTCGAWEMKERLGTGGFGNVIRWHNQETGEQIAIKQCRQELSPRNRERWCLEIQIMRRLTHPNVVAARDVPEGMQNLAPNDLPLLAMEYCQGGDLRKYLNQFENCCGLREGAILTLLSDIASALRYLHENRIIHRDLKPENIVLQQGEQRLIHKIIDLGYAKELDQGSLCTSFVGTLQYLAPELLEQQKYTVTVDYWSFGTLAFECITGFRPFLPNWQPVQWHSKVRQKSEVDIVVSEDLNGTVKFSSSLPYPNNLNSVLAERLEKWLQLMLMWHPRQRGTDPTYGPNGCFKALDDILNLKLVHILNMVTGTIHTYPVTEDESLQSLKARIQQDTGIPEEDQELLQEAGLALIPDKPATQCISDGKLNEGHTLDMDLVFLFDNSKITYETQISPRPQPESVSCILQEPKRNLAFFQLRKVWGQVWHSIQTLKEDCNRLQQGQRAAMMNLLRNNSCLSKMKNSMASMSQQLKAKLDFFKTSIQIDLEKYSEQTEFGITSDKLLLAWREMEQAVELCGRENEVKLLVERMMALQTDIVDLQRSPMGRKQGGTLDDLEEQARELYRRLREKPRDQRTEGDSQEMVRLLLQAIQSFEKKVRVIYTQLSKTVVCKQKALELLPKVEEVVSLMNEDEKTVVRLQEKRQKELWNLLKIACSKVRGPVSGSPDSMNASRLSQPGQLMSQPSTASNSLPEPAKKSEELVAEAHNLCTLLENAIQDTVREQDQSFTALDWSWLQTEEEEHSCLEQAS
Chain of Protein kinase C theta type (Homo sapiens) (Q04759 whole entry, looked up): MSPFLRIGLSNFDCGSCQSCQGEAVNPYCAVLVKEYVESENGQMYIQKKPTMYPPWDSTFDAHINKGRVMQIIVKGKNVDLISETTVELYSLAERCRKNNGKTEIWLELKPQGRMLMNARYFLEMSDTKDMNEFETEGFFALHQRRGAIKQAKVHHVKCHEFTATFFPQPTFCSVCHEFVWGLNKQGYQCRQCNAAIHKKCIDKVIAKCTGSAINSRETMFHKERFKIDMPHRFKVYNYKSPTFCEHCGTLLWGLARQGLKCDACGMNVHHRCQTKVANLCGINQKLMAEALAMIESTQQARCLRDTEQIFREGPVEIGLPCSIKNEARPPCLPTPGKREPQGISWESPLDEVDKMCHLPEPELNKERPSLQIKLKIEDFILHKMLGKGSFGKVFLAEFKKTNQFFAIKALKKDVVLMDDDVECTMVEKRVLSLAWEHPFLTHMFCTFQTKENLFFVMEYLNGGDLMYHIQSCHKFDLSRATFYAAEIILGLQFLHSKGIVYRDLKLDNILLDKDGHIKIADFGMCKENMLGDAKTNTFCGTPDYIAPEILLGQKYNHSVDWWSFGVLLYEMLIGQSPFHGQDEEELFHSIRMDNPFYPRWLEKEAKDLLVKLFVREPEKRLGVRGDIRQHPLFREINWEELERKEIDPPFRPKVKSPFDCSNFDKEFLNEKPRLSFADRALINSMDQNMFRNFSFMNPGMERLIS

For `Cn1ccc2ccc3c4[nH]c5c(CCCN[C@H]6CC[C@H](O)CC6)cccc5c4c4c(c3c21)C(=O)NC4=O`, the pIC50 [1] was < 4.70, the pIC50 [2] was 5.99 and the Control [3] was 94%. It also gave a Control [4] of 107%, a Control [5] of 53% and a Control [6] of 116%. For the same compound, the Control [7] was 98%, the pIC50 [8] was 7.31 and the Control [9] was 65%. It also gave a Control [10] of 99%, a Control [11] of 104% and a Control [12] of 74%. For the same compound, the Control [13] was 70%, the Control [14] was 120% and the Control [15] was 106%. For the same compound, the Control [16] was 100%, the Control [17] was 85% and the pIC50 [18] was 7.72. The Control [19] was 88%, the Control [20] was 100% and the Control [21] was 98%. It also gave a Control [22] of 62%, a Control [23] of 82% and a Control [24] of 84%. For the same compound, the Control [25] was 98%, the Control [26] was 74% and the Control [27] was 92%. The solubility at 168 h [28] was 8900 µg/mL (≈ 18 mM), the Control [29] was 58% and the Control [30] was 91%. The Control [31] was 105%, the Control [32] was 84% and the Control [33] was 104%. The Control [34] was 59%, the Control [35] was 90% and the Control [36] was 84%. The Control [37] was 102%, the Control [38] was 112% and the Control [39] was 90%. For the same compound, the Control [40] was 18%, the pIC50 [41] was 5.26 and the Control [42] was 94%. For the same compound, the Control [43] was 107%, the Control [44] was 94% and the Control [45] was 97%. The pIC50 [46] was 5.98.
